The values below come from ChEMBL document CHEMBL3526048, “In vitro metabolism of rivoglitazone, a novel peroxisome proliferator-activated receptor γ agonist, in rat, monkey, and human liver microsomes and freshly isolated hepatocytes” (Drug Metab Dispos, 2011).

Data set [1] has as its target T1, Cytochrome P450 2D6 (Homo sapiens, UniProt P10635). Put plainly: Activity of human CYP2D6 expressed in microsomes isolated from baculovirus infected insect cell assessed as enzyme-mediated 2-amino-3-((1-carboxy-2-(4-((6-methoxy-1-methyl-1H-benzo[d]imidazol-2-yl)methoxy)phenyl)ethyl)disulfanyl)propanoic acid formation at 20 uM after 2 hrs by radio-HPLC/LC-MS/MS analysis. The format is ADME. The essentials: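 Baculovirus-insect-cell microsomes expressing the human CYP (1 mg/ml protein) were incubated with [14C]rivoglitazone (20 μM) in 50 mM potassium phosphate (pH 7.4) or 100 mM Tris-HCl (pH 7.5) with an NADPH-generating system (2 mM NADP+, 20 mM glucose 6-phosphate, 2 units/ml G6PDH, 10 mM MgCl2) for 2 h at 37°C. Insect-cell control supersomes served as the control. Reactions were stopped with acetonitrile, and the concentrated supernatants were analysed by radio-HPLC, LC-MS and LC-MS/MS.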

Data set [2] has as its system Liver microsome. Put plainly: Drug metabolism in human liver microsomes assessed as formation of 2-hydroxy-3-(4-((6-methoxy-1-methyl-1H-benzo[d]imidazol-2-yl)methoxy)phenyl)propanamide at 20 uM after 2 hrs by radio-HPLC/LC-MS/MS analysis in presence of NADPH-generating system and NADPH-generating system/SAM. It counts as ADME. (In general: Liver microsomes are vesicles of endoplasmic reticulum, rich in cytochrome P450 enzymes.)

Data set [3] in a line: Drug metabolism in cynomolgus monkey liver microsomes assessed as formation of (2S,3S,4S,5R,6R)-3,4,5-trihydroxy-6-(5-(4-((6-methoxy-1-methyl-1H-benzo[d]imidazol-2-yl)methoxy)benzyl)-2,4-dioxothiazolidin-3-yl)tetrahydro-2H-pyran-2-carboxylic acid at 20 uM after 4 hrs by radio-HPLC/LC-MS/MS analysis in presence of UDPGA and UDPGA/SAM. The format is ADME, Macaca fascicularis.

Data set [4] has as its target T2, UDP-glucuronosyltransferase 1A7 (Homo sapiens, UniProt Q9HAW7).
T2 sequence (Q9HAW7 whole entry): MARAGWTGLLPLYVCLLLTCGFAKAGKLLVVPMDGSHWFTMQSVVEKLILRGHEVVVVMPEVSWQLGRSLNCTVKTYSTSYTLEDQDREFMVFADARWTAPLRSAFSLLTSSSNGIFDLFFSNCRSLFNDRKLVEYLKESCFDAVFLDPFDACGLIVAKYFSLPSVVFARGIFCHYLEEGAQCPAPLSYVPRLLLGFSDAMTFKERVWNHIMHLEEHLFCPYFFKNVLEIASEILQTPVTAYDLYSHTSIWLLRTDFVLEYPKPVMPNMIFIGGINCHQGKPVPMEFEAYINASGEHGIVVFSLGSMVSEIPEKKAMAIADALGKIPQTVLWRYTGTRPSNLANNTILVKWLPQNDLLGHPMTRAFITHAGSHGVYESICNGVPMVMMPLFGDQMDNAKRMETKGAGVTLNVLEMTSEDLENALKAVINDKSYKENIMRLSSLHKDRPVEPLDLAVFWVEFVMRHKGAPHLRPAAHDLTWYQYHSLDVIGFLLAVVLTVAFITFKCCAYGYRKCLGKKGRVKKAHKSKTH
Put plainly: Activity of human UGT1A7 expressed in microsomes isolated from baculovirus infected insect cell assessed as enzyme-mediated 2-mercapto-3-(4-((6-methoxy-1-methyl-1H-benzo[d]imidazol-2-yl)methoxy)phenyl)propanoic acid formation at 20 uM after 4 hrs by radio-HPLC/LC-MS/MS analysis in presence of UDPGA. The format is ADME.

Data set [5] concerns the target T1, Cytochrome P450 2D6. Put plainly: Activity of human CYP2D6 expressed in microsomes isolated from baculovirus infected insect cell assessed as enzyme-mediated 3-(4-((6-methoxy-1-methyl-1H-benzo[d]imidazol-2-yl)methoxy)phenyl)-2-(methylsulfonyl)propanamide formation at 20 uM after 2 hrs by radio-HPLC/LC-MS/MS analysis in presence of NADPH-generating system/SAM. The format is ADME.

In data set [6] the target is Cytochrome P450 3A5 (Homo sapiens, UniProt P20815). Put plainly: Activity of human CYP3A5 expressed in microsomes isolated from baculovirus infected insect cell assessed as enzyme-mediated (2S,3S,4S,5R,6R)-3,4,5-trihydroxy-6-(5-(4-((6-methoxy-1-methyl-1H-benzo[d]imidazol-2-yl)methoxy)benzyl)-2,4-dioxothiazolidin-3-yl)tetrahydro-2H-pyran-2-carboxylic acid formation at 20 uM after 2 hrs by radio-HPLC/LC-MS/MS analysis in presence of UDPGA and UDPGA/SAM. The format is ADME.
Chain of Cytochrome P450 3A5 (P20815 whole entry): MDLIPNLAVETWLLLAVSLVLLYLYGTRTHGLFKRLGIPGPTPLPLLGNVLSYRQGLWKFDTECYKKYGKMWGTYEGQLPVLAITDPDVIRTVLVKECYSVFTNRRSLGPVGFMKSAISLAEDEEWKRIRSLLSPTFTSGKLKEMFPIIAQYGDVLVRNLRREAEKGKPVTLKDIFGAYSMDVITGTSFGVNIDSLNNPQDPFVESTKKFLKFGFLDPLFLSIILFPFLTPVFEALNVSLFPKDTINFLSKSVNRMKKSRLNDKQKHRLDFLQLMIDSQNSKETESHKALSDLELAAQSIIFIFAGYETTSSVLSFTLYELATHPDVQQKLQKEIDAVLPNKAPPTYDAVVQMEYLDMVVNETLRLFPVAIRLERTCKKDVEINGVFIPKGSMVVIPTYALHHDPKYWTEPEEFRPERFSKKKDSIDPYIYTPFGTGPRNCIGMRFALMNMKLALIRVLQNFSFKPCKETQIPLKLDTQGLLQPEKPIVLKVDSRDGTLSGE

A short description of data set [7]: Drug metabolism in rat hepatocytes assessed as formation of (2S,3S,4S,5R,6R)-3,4,5-trihydroxy-6-(5-(4-((6-methoxy-1-methyl-1H-benzo[d]imidazol-2-yl)methoxy)benzyl)-2,4-dioxothiazolidin-3-yl)tetrahydro-2H-pyran-2-carboxylic acid at 30 uM after 3 hrs by radio-HPLC/LC-MS/MS analysis in presence of UDPGA and UDPGA/SAM. The format is ADME, cell-based, Hepatocyte.
Data set [8] can be described thus: Drug metabolism in rat hepatocytes assessed as formation of 2-amino-3-((1-carboxy-2-(4-((6-methoxy-1-methyl-1H-benzo[d]imidazol-2-yl)methoxy)phenyl)ethyl)disulfanyl)propanoic acid at 30 uM after 3 hrs by radio-HPLC/LC-MS/MS analysis. The format is ADME, cell-based, Hepatocyte.
Data set [9] deals with Cytochrome P450 3A4 (Homo sapiens, UniProt P08684). Put plainly: Activity of human CYP3A4 expressed in microsomes isolated from baculovirus infected insect cell assessed as enzyme-mediated 5-(4-((6-hydroxy-1-methyl-1H-benzo[d]imidazol-2-yl)methoxy)benzyl)thiazolidine-2,4-dione formation at 20 uM after 2 hrs by radio-HPLC/LC-MS/MS analysis in presence of NADPH-generating system and NADPH-generating system/SAM. It counts as ADME.
Chain of Cytochrome P450 3A4 (P08684 whole entry): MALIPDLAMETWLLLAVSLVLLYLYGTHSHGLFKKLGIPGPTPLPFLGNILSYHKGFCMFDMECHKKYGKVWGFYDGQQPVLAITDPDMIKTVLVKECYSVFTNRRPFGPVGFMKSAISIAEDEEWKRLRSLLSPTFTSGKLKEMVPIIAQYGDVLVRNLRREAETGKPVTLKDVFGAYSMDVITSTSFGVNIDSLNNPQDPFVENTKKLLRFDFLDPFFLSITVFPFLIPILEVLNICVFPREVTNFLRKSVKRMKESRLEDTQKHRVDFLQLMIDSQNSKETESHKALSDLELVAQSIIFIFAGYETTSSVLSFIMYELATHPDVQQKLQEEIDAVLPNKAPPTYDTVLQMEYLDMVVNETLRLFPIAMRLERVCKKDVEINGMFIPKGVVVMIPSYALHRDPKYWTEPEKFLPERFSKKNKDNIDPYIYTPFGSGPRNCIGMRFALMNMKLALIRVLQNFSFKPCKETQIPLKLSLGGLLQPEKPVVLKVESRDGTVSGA

T1 sequence (P10635 whole entry): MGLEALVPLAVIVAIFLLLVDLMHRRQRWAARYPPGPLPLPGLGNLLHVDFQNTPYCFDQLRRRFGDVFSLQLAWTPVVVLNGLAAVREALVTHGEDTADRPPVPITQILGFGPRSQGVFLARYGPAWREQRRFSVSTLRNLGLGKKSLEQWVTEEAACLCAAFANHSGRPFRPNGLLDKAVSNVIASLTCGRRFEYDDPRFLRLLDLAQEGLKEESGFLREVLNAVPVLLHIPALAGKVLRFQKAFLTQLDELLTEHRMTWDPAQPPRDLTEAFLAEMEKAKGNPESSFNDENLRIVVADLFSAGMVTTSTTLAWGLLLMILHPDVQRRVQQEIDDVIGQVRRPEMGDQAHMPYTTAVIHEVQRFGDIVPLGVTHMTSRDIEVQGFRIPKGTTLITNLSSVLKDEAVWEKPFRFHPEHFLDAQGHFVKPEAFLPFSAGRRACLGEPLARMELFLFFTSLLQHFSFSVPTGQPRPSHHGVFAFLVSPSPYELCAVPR

Turning to `COc1ccc2nc(COc3ccc(C[14CH]4SC(=O)NC4=O)cc3)n(C)c2c1.Cl` (racemic), the Drug metabolism entry is on record as “metabolite_not_detected” in data set [1]; “metabolite_detected” in [2]; “metabolite_detected” in [3]; “metabolite_not_detected” in data set [4]; “metabolite_not_detected” in [5]; “metabolite_not_detected” in data set [6]. The Drug metabolism result is on record as “metabolite_detected” in data set [7], “metabolite_not_detected” in data set [8] and “metabolite_detected” in [9].
